The test system of experiment [1] is T1, Receptor-interacting serine/threonine-protein kinase 1 (Homo sapiens), Q13546 [K45M].
T1 sequence (whole entry): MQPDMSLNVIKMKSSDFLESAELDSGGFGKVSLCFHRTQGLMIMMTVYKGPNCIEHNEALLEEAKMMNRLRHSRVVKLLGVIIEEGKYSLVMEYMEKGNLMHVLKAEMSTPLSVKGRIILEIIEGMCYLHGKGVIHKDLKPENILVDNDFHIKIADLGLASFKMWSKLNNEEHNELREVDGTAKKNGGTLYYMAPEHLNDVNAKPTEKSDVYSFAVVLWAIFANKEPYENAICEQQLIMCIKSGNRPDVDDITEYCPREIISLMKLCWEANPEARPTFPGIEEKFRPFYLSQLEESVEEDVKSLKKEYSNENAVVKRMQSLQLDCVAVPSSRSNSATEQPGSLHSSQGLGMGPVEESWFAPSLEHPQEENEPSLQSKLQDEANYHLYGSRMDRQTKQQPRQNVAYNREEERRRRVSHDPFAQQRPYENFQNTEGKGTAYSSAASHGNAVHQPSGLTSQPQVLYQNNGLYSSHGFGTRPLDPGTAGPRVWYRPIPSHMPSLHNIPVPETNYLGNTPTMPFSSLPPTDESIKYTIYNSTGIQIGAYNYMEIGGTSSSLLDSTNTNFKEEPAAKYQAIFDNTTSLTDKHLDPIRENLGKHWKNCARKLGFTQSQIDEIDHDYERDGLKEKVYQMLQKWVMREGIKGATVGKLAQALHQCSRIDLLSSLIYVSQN
Kind of experiment: Inhibition of human RIP1 K45M mutant autophosphorylation expressed in HEK293T cells. The format is cell-based. Particulars: HEK-293T.

The target in experiment [2] is T2, Receptor-interacting serine/threonine-protein kinase 1 (Homo sapiens) (UniProt Q13546).
T2 sequence (whole entry): T1 sequence (whole entry) with M45K
Kind of experiment: (§1) Inhibition of endogenous RIP1 autophosphorylation in human Jurkat cells. The format is cell-based. In outline:
(§2)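 RIP1 immunoprecipitated from Jurkat cells and autophosphorylated in vitro across a titration of compound. Autophosphorylation quantified by phosphorimager; EC50 derived by nonlinear regression curve fitting. An aliquot of each reaction was blotted for RIP1 to check protein input.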

For experiment [3], the system named is Jurkat. The experiment in a line: Inhibition of cellular necroptosis in TNFalpha treated FADD deficient human Jurkat cells. The format is functional, cell-based.
In experiment [4] the test system is T1, Receptor-interacting serine/threonine-protein kinase 1 (Homo sapiens), Q13546 [K45M]. The experiment in a line: Inhibition of human RIP1 K45M mutant autophosphorylation expressed in Sf9 cells.
Experiment [5] has as its system Jurkat. The experiment in a line: Inhibition of cellular necroptosis in TNFalpha treated FADD and RIP1 deficient human Jurkat cells at 30 uM. The format is functional, cell-based.
Experiment [6] relates to T1, Receptor-interacting serine/threonine-protein kinase 1 (Homo sapiens), Q13546 [K45M]. Kind of experiment: Inhibition of human RIP1 K45M mutant autophosphorylation expressed in FADD deficient human Jurkat cells at 10 to 30 uM. The format is cell-based.
Experiment [7] shares this test system. The experiment in a line: Inhibition of human RIP1 K45M mutant autophosphorylation expressed in Sf9 cells at 10 to 30 uM.
Experiment [8] has as its system HEK-293T. The experiment in a line: Inhibition of TNF-alpha-induced NF-kappaB activation expressed in HEK293T cells by luciferase reporter gene assay. The format is cell-based. A digest of the protocol:
(§3)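 293T cells, 1.2*10^6/well, cotransfected with pNFkB-Luc and pRSV-β-galactosidase control; 48 h later stimulated with 10 ng ml-1 human TNFα for 4 h with 30 µM compound. Luciferase (Bright-Glo) normalized to β-gal activity (ONPG, 30 °C, A420). Results expressed as fold over unstimulated cells; s.d. shown.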
(In general: A reporter such as luciferase makes a cellular process visible.)

In experiment [9] the test system is Jurkat. The experiment in a line: Inhibition of TNF-alpha-induced NF-kappaB activation expressed in FADD deficient human Jurkat cells by luciferase reporter gene assay. The format is cell-based. A digest of the protocol: (§4)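 FADD-deficient Jurkat cells carrying a lentiviral NF-kB luciferase reporter, 2*10^4 cells/well, stimulated with 10 ng ml-1 human TNFα for 4 h with 30 µM compound. Luminescence read by Bright-Glo. Values given as fold luciferase increase over unstimulated cells; s.d. shown.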

Experiment [10] deals with T3, Receptor-interacting serine/threonine-protein kinase 1 (Homo sapiens, UniProt Q13546).
T3 sequence (Q13546 whole entry): T1 sequence (whole entry) with M45K
Described as §1. The format is cell-based. In outline:
as §2

For experiment [11], the target named is Receptor-interacting serine/threonine-protein kinase 2 (Homo sapiens) (UniProt O43353). The experiment in a line: Inhibition of human RIP2 autophosphorylation expressed in HEK293T cells. The format is cell-based. Particulars: HEK-293T. A digest of the protocol: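 Myc-tagged RIP2 was transiently expressed in 293T cells, immunoprecipitated with anti-Myc antibody (clone 9E10), and used in an in vitro autophosphorylation kinase reaction with compound at the indicated concentrations, with DMSO as the vehicle.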
Receptor-interacting serine/threonine-protein kinase 2 (Homo sapiens), sequence (O43353 whole entry): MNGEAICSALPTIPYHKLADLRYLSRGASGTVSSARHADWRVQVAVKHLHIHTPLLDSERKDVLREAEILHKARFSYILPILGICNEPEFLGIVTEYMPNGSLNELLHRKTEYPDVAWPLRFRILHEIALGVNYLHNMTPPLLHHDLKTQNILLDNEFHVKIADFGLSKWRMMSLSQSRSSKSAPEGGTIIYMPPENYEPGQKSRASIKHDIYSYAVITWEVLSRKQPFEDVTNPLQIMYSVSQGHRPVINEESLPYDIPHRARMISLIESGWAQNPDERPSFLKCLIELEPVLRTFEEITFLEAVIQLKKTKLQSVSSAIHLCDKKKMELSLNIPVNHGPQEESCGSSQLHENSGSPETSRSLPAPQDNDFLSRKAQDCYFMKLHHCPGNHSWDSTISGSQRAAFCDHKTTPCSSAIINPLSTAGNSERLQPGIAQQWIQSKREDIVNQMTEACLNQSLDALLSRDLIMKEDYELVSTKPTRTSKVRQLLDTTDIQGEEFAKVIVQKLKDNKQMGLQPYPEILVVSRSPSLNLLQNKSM

Experiment [12] addresses Receptor-interacting serine/threonine-protein kinase 3 (Homo sapiens) (UniProt Q9Y572). The experiment in a line: Inhibition of human RIP3 autophosphorylation expressed in HEK293T cells. The format is cell-based. The conditions noted are these: HEK-293T.
Experiment [13] deals with Jurkat. Kind of experiment: Inhibition of cellular necroptosis in TNFalpha treated […] human Jurkat cells expressing RIP1 S161E mutant at 30 uM. The format is functional, cell-based.
The test system of experiment [14] is Jurkat. The experiment in a line: Inhibition of cellular necroptosis in TNFalpha treated […] human Jurkat cells expressing RIP1 F162E mutant at 30 uM. The format is functional, cell-based.
The target of experiment [15] is T4, Heat shock protein HSP90 (Homo sapiens) (UniProt P07900+P08238). Kind of experiment: Inhibition of FITC-geldanamycin binding to HSP90 in human Jurkat cell lysates at 30 uM by fluorimetric assay. The format is cell-free.
Experiment [16] concerns the target T4, Heat shock protein HSP90 (Homo sapiens). Kind of experiment: Inhibition of to HSP90 in FADD deficient human Jurkat cells assessed as RIP protein degradation at 30 uM by Western blot. The format is cell-based. In outline:
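FADD-deficient Jurkat cells exposed to 30 µM compound for 16 hr; RIP1 levels then assessed by western blot against anti-RIP1, with tubulin as loading control.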
On the technique in general: Immunoblotting shows a protein as a band on a membrane.

For experiment [17], the system named is HEK-293T. The experiment in a line: Inhibition of TNF-alpha-induced NF-kappaB activation expressed in HEK293T cells at 30 uM by luciferase reporter gene assay. The format is cell-based. In outline: as §3
Experiment [18] relates to Jurkat. The experiment in a line: Inhibition of TNF-alpha-induced NF-kappaB activation expressed in FADD deficient human Jurkat cells at 30 uM by luciferase reporter gene assay. The format is cell-based. A digest of the protocol:
as §4

Experiment [19] deals with T5, Receptor-interacting serine/threonine-protein kinase 1 (Homo sapiens), Q13546 [S161E].
T5 sequence (whole entry): T1 sequence (whole entry) with M45K, S161E
Particulars: HEK-293T, 100 uM.

Experiment [20] has the same test system. The experiment in a line: Inhibition of human RIP1 S161E mutant autophosphorylation expressed in HEK293T cells at 10 to 30 uM. The format is cell-based. The conditions noted are these: HEK-293T.

Where a chain is given by its changes, count along the chain named. The source made the active and inactive calls. The rule behind the calls is not given here. Peptide text beside a SMILES is read from it. * marks the point of attachment. Cbz = O=C(OCc1ccccc1)*; CH2F = FC*

Receptor-interacting serine/threonine-protein kinase 3 (Homo sapiens), sequence (Q9Y572 whole entry, looked up): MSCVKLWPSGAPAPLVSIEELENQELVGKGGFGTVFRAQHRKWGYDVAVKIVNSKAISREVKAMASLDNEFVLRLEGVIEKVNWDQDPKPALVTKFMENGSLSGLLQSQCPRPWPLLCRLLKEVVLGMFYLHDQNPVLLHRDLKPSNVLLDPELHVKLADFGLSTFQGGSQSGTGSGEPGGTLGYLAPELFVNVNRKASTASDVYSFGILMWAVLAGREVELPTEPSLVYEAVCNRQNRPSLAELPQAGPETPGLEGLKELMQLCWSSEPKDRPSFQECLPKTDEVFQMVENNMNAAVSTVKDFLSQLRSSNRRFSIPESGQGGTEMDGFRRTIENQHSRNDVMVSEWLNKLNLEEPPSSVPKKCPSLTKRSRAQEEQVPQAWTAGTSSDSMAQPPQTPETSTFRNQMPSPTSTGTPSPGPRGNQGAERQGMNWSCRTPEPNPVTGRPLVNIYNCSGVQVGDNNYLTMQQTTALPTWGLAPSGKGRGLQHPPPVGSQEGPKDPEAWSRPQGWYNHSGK

Consider `CN1C(=O)NC(Cc2c[nH]c3ccccc23)C1=O` (stereo not drawn), for which the inhibition result in [1] is “Active”.

Broadly, the EC50 is the concentration that produces a half-maximal response. A high value points to a less potent agent. With `O=C1NC(=S)NC1Cc1c[nH]c2ccccc12` (stereo not drawn), the inhibition result in experiment [1], in experiment [2] and in experiment [4] was “inactive” throughout. Also, the EC50 in the experiment with Jurkat [3] was > 100 µM.

For `CN1C(=O)C(Cc2cn(C)c3ccccc23)NC1=S` (stereo not drawn), in [1], the inhibition entry was “inactive”. Besides, in the experiment with Jurkat [3], the EC50 turned out to be 33 µM.

For the compound `COC(=O)C[C@H](NC(=O)[C@H](C)NC(=O)[C@@H](NC(=O)OCc1ccccc1)C(C)C)C(=O)CF` (Cbz-Val-Ala-Asp(OMe)-CH2F), in the experiment on Jurkat [5], the inhibition result was “inactive”.

For `COc1ccc([C@H]2[C@H]3CCc4c(OC)cccc4C3=NN2C(C)=O)cc1`, in experiment [1], the inhibition result was “inactive”. For the same compound, in the experiment on Jurkat [3], the EC50 was > 100 µM.

`C[C@@H]1C[C@@H]([C@H](O)CC2CC(=O)NC(=O)C2)C(=O)[C@@H](C)C1`: in the experiment with Jurkat [5], the inhibition result was “inactive”.

Take `CN1C(=O)C(C)(Cc2c[nH]c3ccccc23)NC1=S` (stereo not drawn): the inhibition result in [1] is “inactive”. Besides, in the experiment on Jurkat [3], the EC50 is > 100 µM.

For the compound `COC1=C2C[C@@H](C)C[C@H](OC)[C@H](O)[C@@H](C)/C=C(\C)[C@H](OC(N)=O)[C@@H](OC)/C=C\C=C(/C)C(=O)NC(=CC1=O)C2=O`, the inhibition entry in [6] and in experiment [7] was “inactive” each time. In addition, the inhibition result with HEK-293T [8] and in the experiment on Jurkat [9] was “Active” throughout.

Consider `CN1C(=O)C(Cc2c[nH]c3c(Cl)cccc23)NC1=S` (stereo not drawn), for which, in experiment [1], the inhibition result is “Active”.

On to `CN1C(=O)C(Cc2c[nH]c3ccccc23)NC1=S` (stereo not drawn) [NECROSTATIN], for which, in experiment [1], the inhibition entry is “Dose-dependent effect”. Further, in experiment [10], the response was half-maximal at 0.182 µM (EC50). Also, the inhibition result in experiment [4] is “Active”. The inhibition result (in [11]; in [12]; in the experiment on Jurkat [13]; with Jurkat [14]; in [15]; in experiment [16]) was “inactive” each time. For the same compound, the inhibition result (in the experiment on HEK-293T [17]; in the experiment with Jurkat [18]; in experiment [19]) was “inactive” each time.

Turning to `O=[N+]([O-])c1ccc(-c2nc(-c3ccc(F)cc3)c(-c3ccncc3)[nH]2)cc1`, the inhibition result in experiment [11] is “Active”.

As to `CN1C(=O)C(Cc2c[nH]c3ccccc23)N(C)C1=S` (stereo not drawn), in experiment [1], the inhibition result is “inactive”. In the experiment with Jurkat [3], this compound displayed an EC50 of 78 µM.

Consider `CN1CC(Cc2c[nH]c3c(Cl)cccc23)NC1=O` (stereo not drawn), for which, in the experiment with Jurkat [3], the EC50 is > 100 µM.

For `N#CCSc1nc2sc3c(c2c(=O)n1-c1ccccc1)CCCC3`, the inhibition result in experiment [1] was “inactive”. The EC50 with Jurkat [3] was > 100 µM.

For `COc1ccc(-n2c(SCC#N)nc3sc4c(c3c2=O)CCCC4)cc1`, the inhibition entry in experiment [1] and in [6] was “Active” throughout. Further, the inhibition result (in experiment [4]; in [15]; in experiment [16]; with HEK-293T [17]; with Jurkat [18]) was “inactive” throughout.

As to `COc1ccc([C@H]2[C@H]3CCc4ccccc4C3=NN2C(C)=O)cc1`, the inhibition entry (in experiment [1]; in [4]; in the experiment on Jurkat [13]; in experiment [6]; in experiment [20]) was “Active” throughout. For the same compound, the concentration for a half-maximal effect (EC50) in the experiment with Jurkat [3] came to 0.29 µM. For the same compound, the inhibition result (in experiment [15]; in [16]; with HEK-293T [17]; with Jurkat [18]) was “inactive” each time.

The values are drawn from ChEMBL document CHEMBL1212703, “Identification of RIP1 kinase as a specific cellular target of necrostatins” (Nat Chem Biol, 2008).
